Results taken from ChEMBL document CHEMBL3351634, “Novel sulfonamides bearing pyrrole and pyrrolopyrimidine moieties as carbonic anhydrase inhibitors: Synthesis, cytotoxic activity and molecular modeling” (Eur J Med Chem, 2014).

Key:
MCF7 [1] = test: Cytotoxicity against human MCF7 cells after 48 hrs by sulforhodamine-B assay; conditions: MCF7, 48 h
Carbonic anhydrase 9 = Carbonic anhydrase 9 (Homo sapiens, UniProt Q16790); test: Inhibition of human recombinant carbonic anhydrase 9 preincubated for 15 mins by stopped-flow CO2 hydrase assay
MCF7 [2] = test: Cytotoxicity against human MCF7 cells assessed as cell survival at 10 uM after 48 hrs by sulforhodamine-B assay; type: functional; conditions: MCF7, 48 h, read-out: Survival
How it was run: (§1)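 Cells plated at 10⁴ per well and left 24 h to attach, then exposed for 48 h at 37 °C under 5% CO₂, with triplicate wells per concentration. Cells were fixed, washed and stained 30 min with 0.4% (wt/vol) SRB in 1% acetic acid. Unbound dye was removed with four 1% acetic acid washes and bound stain recovered in Tris-EDTA. Colour was read on an ELISA reader and expressed as surviving fraction.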

MCF7 [3] = test: Cytotoxicity against human MCF7 cells assessed as cell survival at 25 uM after 48 hrs by sulforhodamine-B assay; type: functional; conditions: MCF7, 48 h, read-out: Survival; how it was run: as §1
MCF7 [4] = test: Cytotoxicity against human MCF7 cells assessed as cell survival at 50 uM after 48 hrs by sulforhodamine-B assay; type: functional; conditions: MCF7, 48 h, read-out: Survival; how it was run: as §1
MCF7 [5] = test: Cytotoxicity against human MCF7 cells assessed as cell survival at 100 uM after 48 hrs by sulforhodamine-B assay; type: functional; conditions: MCF7, 48 h, read-out: Survival; how it was run: as §1
Carbonic anhydrase 1 = Carbonic anhydrase 1 (Homo sapiens, UniProt P00915); test: Inhibition of human recombinant carbonic anhydrase 1 preincubated for 15 mins by stopped-flow CO2 hydrase assay
Carbonic anhydrase 1, sequence (P00915 whole entry): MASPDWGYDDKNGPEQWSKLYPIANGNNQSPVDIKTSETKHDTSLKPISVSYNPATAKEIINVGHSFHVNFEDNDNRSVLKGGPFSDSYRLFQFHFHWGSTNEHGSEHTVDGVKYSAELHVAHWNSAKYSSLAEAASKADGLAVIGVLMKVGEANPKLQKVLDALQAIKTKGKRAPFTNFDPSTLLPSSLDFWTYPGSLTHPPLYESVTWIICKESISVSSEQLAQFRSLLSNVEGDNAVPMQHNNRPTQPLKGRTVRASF

Carbonic anhydrase 2 = Carbonic anhydrase 2 (Homo sapiens, UniProt P00918); test: Inhibition of human recombinant carbonic anhydrase 2 preincubated for 15 mins by stopped-flow CO2 hydrase assay

In the case of `N#Cc1c(-c2ccc(Br)cc2)cn(-c2ccc(S(N)(=O)=O)cc2)c1N`, the IC50 (MCF7 [1]) is reported as 7.56 µM.

`N#Cc1c(-c2ccc(Br)cc2)cn(-c2ccc(S(N)(=O)=O)cc2)c1NC(=S)Nc1ccccc1` gave a Ki (Carbonic anhydrase 9) of 0.0624 µM, a viability at 10 µM (MCF7 [2]) of 30.8% and a viability at 25 µM (MCF7 [3]) of 23.5%. It also gave a viability at 50 µM (MCF7 [4]) of 22.7%, a viability at 100 µM (MCF7 [5]) of 21.7% and an IC50 (MCF7 [1]) of 7.29 µM.

Compound `COc1ccc(NC(=S)Nc2c(C#N)c(-c3ccc(Br)cc3)cn2-c2ccc(S(N)(=O)=O)cc2)cc1` has a viability at 10 µM (MCF7 [2]) of 26.2%, a viability at 25 µM (MCF7 [3]) of 26.3% and a viability at 50 µM (MCF7 [4]) of 24.9%. It also gave a viability at 100 µM (MCF7 [5]) of 21.7% and an IC50 (MCF7 [1]) of 7.01 µM.

`N#Cc1c(-c2ccc(Br)cc2)cn(-c2ccc(S(N)(=O)=O)cc2)c1NC(=S)Nc1ccc(Cl)cc1` gave a Ki (Carbonic anhydrase 9) of 0.0903 µM, a viability at 10 µM (MCF7 [2]) of 28.8% and a viability at 25 µM (MCF7 [3]) of 25.7%. It also gave a viability at 50 µM (MCF7 [4]) of 26%, a viability at 100 µM (MCF7 [5]) of 29% and an IC50 (MCF7 [1]) of 8.12 µM.

Compound `N#Cc1c(-c2ccc(Br)cc2)cn(-c2ccc(S(N)(=O)=O)cc2)c1NC(=S)Nc1ccc([N+](=O)[O-])cc1` has a Ki (Carbonic anhydrase 9) of 0.0866 µM, a viability at 10 µM (MCF7 [2]) of 28% and a viability at 25 µM (MCF7 [3]) of 27.6%. The viability at 50 µM (MCF7 [4]) was 25.5%, the viability at 100 µM (MCF7 [5]) was 26% and the IC50 (MCF7 [1]) was 8.11 µM.

With `N#Cc1c(-c2ccc(Br)cc2)cn(-c2ccc(S(N)(=O)=O)cc2)c1NC(=S)Nc1ccc(Br)cc1` the viability at 10 µM (MCF7 [2]) was 29.8%, the viability at 25 µM (MCF7 [3]) was 28% and the viability at 50 µM (MCF7 [4]) was 27.7%. It also gave a viability at 100 µM (MCF7 [5]) of 29% and an IC50 (MCF7 [1]) of 8.15 µM.

For `N#Cc1c(-c2ccc(Br)cc2)cn(-c2ccc(S(N)(=O)=O)cc2)c1NC(=S)Nc1ccc(I)cc1`, the Ki (Carbonic anhydrase 9) was 0.46 µM, the viability at 10 µM (MCF7 [2]) was 31.2% and the viability at 25 µM (MCF7 [3]) was 29%. For the same compound, the viability at 50 µM (MCF7 [4]) was 28.1%, the viability at 100 µM (MCF7 [5]) was 28.8% and the IC50 (MCF7 [1]) was 8.15 µM.

`N#Cc1c(-c2ccc(Br)cc2)cn(-c2ccc(S(N)(=O)=O)cc2)c1NC(=S)Nc1ccc(S(N)(=O)=O)cc1` gave a Ki (Carbonic anhydrase 9) of 0.0512 µM, a viability at 10 µM (MCF7 [2]) of 31.1% and a viability at 25 µM (MCF7 [3]) of 29.1%. The viability at 50 µM (MCF7 [4]) was 25.5%, the viability at 100 µM (MCF7 [5]) was 27.6% and the IC50 (MCF7 [1]) was 8.13 µM.

Work on `Cc1ccc(-n2c(=S)[nH]c3c(c(-c4ccc(Br)cc4)cn3-c3ccc(S(N)(=O)=O)cc3)c2=N)cc1` yielded a viability at 10 µM (MCF7 [2]) of 25%, a viability at 25 µM (MCF7 [3]) of 24.2% and a viability at 50 µM (MCF7 [4]) of 22.9%. For the same compound, the viability at 100 µM (MCF7 [5]) was 24.5% and the IC50 (MCF7 [1]) was 6.46 µM.

With `N#Cc1c(-c2ccc(Br)cc2)cn(-c2ccc(S(N)(=O)=O)cc2)c1NS(=O)(=O)c1ccccc1` the Ki (Carbonic anhydrase 9) was 0.849 µM, the viability at 10 µM (MCF7 [2]) was 27.2% and the viability at 25 µM (MCF7 [3]) was 29%. It also gave a viability at 50 µM (MCF7 [4]) of 20.2%, a viability at 100 µM (MCF7 [5]) of 23.2% and an IC50 (MCF7 [1]) of 7.01 µM.

`Cc1ccc(S(=O)(=O)Nc2c(C#N)c(-c3ccc(Br)cc3)cn2-c2ccc(S(N)(=O)=O)cc2)cc1` gave a Ki (Carbonic anhydrase 9) of 0.171 µM, a viability at 10 µM (MCF7 [2]) of 32.4% and a viability at 25 µM (MCF7 [3]) of 27.1%. For the same compound, the viability at 50 µM (MCF7 [4]) was 22.2%, the viability at 100 µM (MCF7 [5]) was 21.4% and the IC50 (MCF7 [1]) was 7.56 µM.

`Nc1nc(=O)[nH]c2c1c(-c1ccc(Br)cc1)cn2-c1ccc(S(N)(=O)=O)cc1` gave a Ki (Carbonic anhydrase 9) of 0.0244 µM, a viability at 10 µM (MCF7 [2]) of 27% and a viability at 25 µM (MCF7 [3]) of 27.6%. The viability at 50 µM (MCF7 [4]) was 20.3%, the viability at 100 µM (MCF7 [5]) was 23.8% and the IC50 (MCF7 [1]) was 6.74 µM.

In the case of `Nc1nc(=S)[nH]c2c1c(-c1ccc(Br)cc1)cn2-c1ccc(S(N)(=O)=O)cc1`, the Ki (Carbonic anhydrase 9) is reported as 0.0429 µM, the viability at 10 µM (MCF7 [2]) is reported as 23.1% and the viability at 25 µM (MCF7 [3]) is reported as 25.5%. For the same compound, the viability at 50 µM (MCF7 [4]) was 19.9%, the viability at 100 µM (MCF7 [5]) was 25% and the IC50 (MCF7 [1]) was 6.46 µM.

In the case of `NS(=O)(=O)c1ccc(-n2cc(-c3ccc(Br)cc3)c3c(=S)[nH]c(=S)[nH]c32)cc1`, the Ki (Carbonic anhydrase 9) is reported as 0.0071 µM, the viability at 10 µM (MCF7 [2]) is reported as 33.7% and the viability at 25 µM (MCF7 [3]) is reported as 29.4%. For the same compound, the viability at 50 µM (MCF7 [4]) was 21.9%, the viability at 100 µM (MCF7 [5]) was 22.5% and the IC50 (MCF7 [1]) was 7.56 µM.

With `C/C(S)=N/c1c(C#N)c(-c2ccc(Br)cc2)cn1-c1ccc(S(N)(=O)=O)cc1` the Ki (Carbonic anhydrase 9) was 0.006 µM, the viability at 10 µM (MCF7 [2]) was 33% and the viability at 25 µM (MCF7 [3]) was 31.2%. For the same compound, the viability at 50 µM (MCF7 [4]) was 30%, the viability at 100 µM (MCF7 [5]) was 29.9% and the IC50 (MCF7 [1]) was 8.11 µM.

`Cc1nc(S)c2c(-c3ccc(Br)cc3)cn(-c3ccc(S(N)(=O)=O)cc3)c2n1` showed a Ki (Carbonic anhydrase 9) of 0.0054 µM, a viability at 10 µM (MCF7 [2]) of 23.6% and a viability at 25 µM (MCF7 [3]) of 21.8%. The viability at 50 µM (MCF7 [4]) was 19.8%, the viability at 100 µM (MCF7 [5]) was 23.1% and the IC50 (MCF7 [1]) was 6.74 µM.

Work on `CC(=O)CC(=O)Nc1c(C#N)c(-c2ccc(Br)cc2)cn1-c1ccc(S(N)(=O)=O)cc1` yielded a Ki (Carbonic anhydrase 9) of 0.0055 µM, a viability at 10 µM (MCF7 [2]) of 29% and a viability at 25 µM (MCF7 [3]) of 28.2%. It also gave a viability at 50 µM (MCF7 [4]) of 28%, a viability at 100 µM (MCF7 [5]) of 29.1% and an IC50 (MCF7 [1]) of 8.11 µM.

With `N#Cc1c(-c2ccc(Br)cc2)cn(-c2ccc(S(N)(=O)=O)cc2)c1NC(=O)c1ccc(Br)cc1` the viability at 10 µM (MCF7 [2]) was 35.8%, the viability at 25 µM (MCF7 [3]) was 32.7% and the viability at 50 µM (MCF7 [4]) was 24.9%. The viability at 100 µM (MCF7 [5]) was 25.4% and the IC50 (MCF7 [1]) was 7.56 µM.

With `NS(=O)(=O)c1ccc(-n2cc(-c3ccc(Br)cc3)c3c(=O)n(C(=O)c4ccccc4)c(-c4ccccc4)nc32)cc1` the Ki (Carbonic anhydrase 1) was > 10 µM, the Ki (Carbonic anhydrase 9) was 0.0065 µM and the viability at 10 µM (MCF7 [2]) was 36.6%. It also gave a viability at 25 µM (MCF7 [3]) of 31.8%, a viability at 50 µM (MCF7 [4]) of 28.4% and a viability at 100 µM (MCF7 [5]) of 26.8%. The IC50 (MCF7 [1]) was 8.11 µM.

For `NS(=O)(=O)c1ccc(-n2cc(-c3ccc(Br)cc3)c3c(=O)n(C(=O)c4ccc(Cl)cc4)c(-c4ccc(Cl)cc4)nc32)cc1`, the Ki (Carbonic anhydrase 1) was > 10 µM, the Ki (Carbonic anhydrase 2) was > 10 µM and the Ki (Carbonic anhydrase 9) was 0.488 µM. For the same compound, the viability at 10 µM (MCF7 [2]) was 54.9%, the viability at 25 µM (MCF7 [3]) was 29.3% and the viability at 50 µM (MCF7 [4]) was 20.1%. The viability at 100 µM (MCF7 [5]) was 29.5% and the IC50 (MCF7 [1]) was 13.1 µM.
